Blank lines part the entries; values can stand above or below the compound they belong to.
Tests used:
HepG2 [1] = test: Cytotoxicity against human HepG2 cells assessed as decrease in cell viability after 72 hrs by MTT assay; details: hepg2, 72 h
Leishmania infantum = test: microbe, parasite or virus in culture; assay type: functional, organism-based; details: MHOM/MA/67/ITMAP-263, 48 h
[2] = test system: Trypanosoma brucei brucei; test: Antitrypanosomal activity against trypomastigote stage of Trypanosoma brucei brucei AnTat 1.9 assessed as decrease in parasite viability after 69 hrs by Alamar Blue assay; assay type: functional, organism-based; details: AnTat 1.9, 69 h
Leishmania donovani [3] = test: Antileishmanial activity against amastigote stage of Leishmania donovani MHOM/IN/00/DEVI infected in human THP1 cells assessed as inhibition of parasite infection after 120 hrs by Giemsa staining-based microscopic method; assay type: functional, organism-based; details: THP-1, 120 h
How it was run: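 THP-1 cells differentiated with PMA (50 ng/mL final), 48 h at 37 °C, 6% CO2, then infected 10:1 with promastigotes acid-primed 24 h at 27 °C in Schneider 20% FCS pH 5.4. After 24 h, compounds in DMSO (<0.5% v/v) added in duplicate for 120 h. Methanol fixation and Giemsa staining; ≥200 cells counted. IC50 is the concentration halving infected macrophages, nonlinear regression, mean of three independent experiments.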

Leishmania donovani [4] = test: Selectivity ratio of IC50 for wild type promastigote stage of Leishmania donovani LdBOB to IC50 for promastigote stage of Leishmania donovani LdBOB over-expressing NTR1; assay type: functional
[5] = Metabolic stability in CD1 mouse liver microsomes at 40 mins by LC-MS method; assay type: ADME, microsome
How it was run: (§1)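 Duplicate incubations with female CD-1 mouse microsomes at 37 °C in 50 mM phosphate pH 7.4 with MgCl2 5 mM, NADP 1 mM, G6PDH 0.4 U/mL and glucose-6-phosphate 5 mM. Samples at 0, 5, 10, 20, 30 and 40 min quenched with 4 vol acetonitrile containing internal standard, then LC-MS/MS.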

serum albumin [6] = target: T1, serum albumin (Homo sapiens, UniProt P02768); test: Binding affinity to human serum albumin after 4 hrs by LC-MS method; assay type: ADME; details: read-out: PB (converted)
T1 sequence (P02768 whole entry): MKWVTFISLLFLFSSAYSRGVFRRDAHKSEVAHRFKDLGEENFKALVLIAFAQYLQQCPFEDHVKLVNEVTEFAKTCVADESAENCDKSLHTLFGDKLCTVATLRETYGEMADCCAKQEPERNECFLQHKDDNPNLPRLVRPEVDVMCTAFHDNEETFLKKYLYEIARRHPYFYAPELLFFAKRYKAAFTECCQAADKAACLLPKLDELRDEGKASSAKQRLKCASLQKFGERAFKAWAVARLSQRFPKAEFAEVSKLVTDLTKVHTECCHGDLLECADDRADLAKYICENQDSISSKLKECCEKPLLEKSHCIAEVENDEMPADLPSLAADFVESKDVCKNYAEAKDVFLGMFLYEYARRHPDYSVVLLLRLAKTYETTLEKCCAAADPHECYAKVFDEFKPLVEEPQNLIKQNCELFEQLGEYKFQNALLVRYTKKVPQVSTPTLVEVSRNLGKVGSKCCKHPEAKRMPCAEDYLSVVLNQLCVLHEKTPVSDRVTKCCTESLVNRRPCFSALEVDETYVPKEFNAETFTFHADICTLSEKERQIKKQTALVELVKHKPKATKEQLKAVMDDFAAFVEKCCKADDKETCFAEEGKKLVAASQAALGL

Salmonella typhimurium [7] = test: Mutagenicity in Salmonella typhimurium TA98 at […] preincubated for 1 hr with S9 mix followed by addition of molten top agar and measured 48 hrs post dark incubation by Ames test; assay type: toxicity, organism-based; details: salmonella enterica subsp. enterica serovar typhimurium
Leishmania donovani [8] = test: Antileishmanial activity against wild type promastigote stage of Leishmania donovani LdBOB assessed as inhibition of parasite growth after 72 hrs by resazurin assay; assay type: functional, organism-based
How it was run: (§2)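 LdBOB promastigotes (from MHOM/SD/62/1S-CL2D) grown at 26 °C in modified M199. NTR1- and NTR2-overexpressing lines kept in nourseothricin 100 µg/mL. Triplicate 10 mL cultures seeded at 5 × 10⁴ parasites/mL and exposed to drug for 72 h. 50 µM resazurin added, fluorescence (ex 528/em 590 nm) read after 4 h. Background-corrected data fitted to two-parameter EC50 equation. Experiments were run at least twice; values are mean plus standard deviation.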

[9] = Metabolic stability in CD1 mouse liver microsomes at 20 mins by LC-MS method; assay type: ADME, microsome; how it was run: as §1
[10] = test system: Trypanosoma brucei brucei; test: Antitrypanosomal activity against trypomastigote stage of Trypanosoma brucei brucei S427 over-expressing NTR1 assessed as parasite growth inhibition after 72 hrs by haemocytometer; assay type: functional, organism-based; details: S427, 72 h
[11] = test system: Trypanosoma brucei brucei; test: Antitrypanosomal activity against wild type trypomastigote stage of Trypanosoma brucei brucei S427 assessed as parasite growth inhibition after 72 hrs by haemocytometer; assay type: functional, organism-based; details: S427, 72 h
THP-1 = test: Cytotoxicity against human THP1 cells assessed as decrease in cell viability after 72 hrs by MTT assay; assay type: cell-based; details: thp-1, 72 h
How it was run: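 PMA-differentiated THP-1 (50 ng/mL final), 10⁶ cells/mL in complete RPMI, 48 h. Compounds in DMSO (<0.5% v/v) for 72 h at 37 °C. MTT 0.5 mg/mL for 2 h, formazan dissolved in DMSO, A570 with 630 nm reference. Viability expressed as percent of untreated control; doxorubicin as positive control; 50% cytotoxic concentration from dose–response curve.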

[12] = Metabolic stability in CD1 mouse liver microsomes at 10 mins by LC-MS method; assay type: ADME, microsome; how it was run: as §1
Salmonella typhimurium [13] = test: Mutagenicity in Salmonella typhimurium TA100 at […] preincubated for 1 hr with S9 mix followed by addition of molten top agar and measured 48 hrs post dark incubation by Ames test; assay type: toxicity, organism-based; details: salmonella enterica subsp. enterica serovar typhimurium
Leishmania donovani [14] = test: Antileishmanial activity against promastigote stage of Leishmania donovani LdBOB over-expressing NTR2 assessed as inhibition of parasite growth after 72 hrs by resazurin assay; assay type: functional, organism-based; how it was run: as §2
[15] = Metabolic stability in CD1 mouse liver microsomes at 5 mins by LC-MS method; assay type: ADME, microsome; how it was run: as §1
[16] = Electrochemical behavior of the compound assessed as redox potential corrected toward normal hydrogen electrode at 10^-3 mol/L by cyclic voltammetry; details: 1000 µM
Albumin = Albumin (Homo sapiens, UniProt P02768); test: (§3) Binding affinity to human serum albumin assessed as fraction unbound after 4 hrs by LC-MS method; assay type: ADME; details: isolated protein, 4 h
Albumin, sequence (P02768 whole entry): as above

serum albumin [17] = target: T1, serum albumin; test: as §3; assay type: ADME; details: human serum albumin
Salmonella typhimurium [18] = test: Mutagenicity in Salmonella typhimurium TA97a at […] preincubated for 1 hr with S9 mix followed by addition of molten top agar and measured 48 hrs post dark incubation by Ames test; assay type: toxicity, organism-based; details: salmonella enterica subsp. enterica serovar typhimurium
[19] = Half life in CD1 mouse liver microsomes by LC-MS method; assay type: ADME, microsome; how it was run: as §1
[20] = Metabolic stability in CD1 mouse liver microsomes at 30 mins by LC-MS method; assay type: ADME, microsome; details: 0.5 h; how it was run: as §1
HepG2 [21] = test: Genotoxicity in human HepG2 cells at 1 to 40 uM after 2 to 72 hrs by comet assay; assay type: toxicity, cell-based; details: hepg2, 40 µM
How it was run: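 Alkaline comet assay in HepG2 cells exposed 2 or 72 h to 1, 10, 20 or 40 µM. Cells embedded in 0.7% low-melting agarose, lysed 18 h at 4 °C at pH 10, electrophoresed 24 min at 0.8 V/cm at pH >13, then SYBR Gold stained. % tail DNA is the median of 200 cells (50 per deposit, 4 deposits). 1 mM methylmethanesulfonate as positive control.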

Leishmania donovani [22] = test: Antileishmanial activity against promastigote stage of Leishmania donovani LdBOB over-expressing NTR1 assessed as inhibition of parasite growth after 72 hrs by resazurin assay; assay type: functional, organism-based; how it was run: as §2
Salmonella typhimurium [23] = test: Mutagenicity in Salmonella typhimurium TA102 at […] preincubated for 1 hr with S9 mix followed by addition of molten top agar and measured 48 hrs post dark incubation by Ames test; assay type: toxicity, organism-based; details: salmonella enterica subsp. enterica serovar typhimurium

- IC50 (Leishmania infantum): > 50 µM
- IC50 [2]: > 50 µM
SMILES: Nc1cccc2cc(Br)c(=O)[nH]c12
- CC50 (HepG2 [1]): > 100 µM

- IC50 (Leishmania infantum): 23.4 µM
- IC50 [2]: 38.3 µM
SMILES: O=c1cc(CO)c2cccc([N+](=O)[O-])c2[nH]1
- CC50 (HepG2 [1]): > 100 µM

- IC50 (Leishmania infantum): 16 µM
- Activity [16]: -0.47 V
- IC50 [2]: 1.2 µM
SMILES: O=c1[nH]c2c([N+](=O)[O-])cccc2cc1Cl
- CC50 (HepG2 [1]): 85 µM

- IC50 (Leishmania infantum): > 100 µM
- IC50 [2]: 7.6 µM
SMILES: NCCOCCOCCNCc1cc(=O)[nH]c2c([N+](=O)[O-])cccc12
- CC50 (HepG2 [1]): > 100 µM

- IC50 (Leishmania infantum): > 100 µM
- Activity [16]: -0.58 V
- IC50 [2]: > 50 µM
SMILES: COc1cc([N+](=O)[O-])c2[nH]c(=O)ccc2c1
- CC50 (HepG2 [1]): > 100 µM

- fraction unbound at 4 h (serum albumin [6]): 0.276
- logFu (Albumin): -0.56
- fraction unbound at 4 h (serum albumin [17]): 0.276
SMILES: NC(=O)N1c2ccccc2C=Cc2ccccc21 [CARBAMAZEPINE]

- IC50 [2]: 15.8 µM
SMILES: NCCC[C@](N)(C(=O)O)C(F)F [EFLORNITHINE, (S)-]
- CC50 (HepG2 [1]): > 100 µM

- IC50 (Leishmania donovani [3]): > 50 µM
- IC50 (Leishmania infantum): 3.4 µM
- IC50 [2]: 0.4 µM
SMILES: CSc1ccc(OCc2ncc([N+](=O)[O-])n2C)cc1 [FEXINIDAZOLE]
- CC50 (HepG2 [1]): > 200 µM
- CC50 (THP-1): > 62.5 µM

- IC50 (Leishmania donovani [3]): 5.4 µM
- IC50 (Leishmania infantum): 0.8 µM
SMILES: CCCCCCCCCCCCCCCCOP(=O)([O-])OCC[N+](C)(C)C [MILTEFOSINE]
- CC50 (THP-1): > 40 µM

Second part, the compound before the results:

SMILES: O=c1[nH]c2c([N+](=O)[O-])cccc2cc1Br
- IC50 (Leishmania donovani [3]): 18 µM
- Ratio IC50 (Leishmania donovani [4]): 10
- CC50 (HepG2 [1]): 92 µM
- Stability [5]: 772 pmol/mL
- fraction unbound at 4 h (serum albumin [6]): 0.078
- Activity (Salmonella typhimurium [7]; 250 µM): Toxic
- Activity (Salmonella typhimurium [7]; 2500 µM): Toxic
- IC50 (Leishmania donovani [8]): 5.9 µM
- IC50 (Leishmania infantum): 7.1 µM
- Stability [9]: 802 pmol/mL
- IC50 [10]: 3.9 µM
- IC50 [11]: 17.7 µM
- CC50 (THP-1): 72 µM
- Stability [12]: 869 pmol/mL
- Activity (Salmonella typhimurium [13]; 250 µM): Toxic
- Activity (Salmonella typhimurium [13]; 2500 µM): Toxic
- IC50 (Leishmania donovani [14]): 4.6 µM
- Stability [15]: 861 pmol/mL
- Activity [16]: -0.45 V
- logFu (Albumin): -1.11
- fraction unbound at 4 h (serum albumin [17]): 0.078
- Activity (Salmonella typhimurium [18]; 250 µM): Toxic
- Activity (Salmonella typhimurium [18]; 2500 µM): Toxic
- t1/2 [19]: > 40 min
- Stability [20]: 780 pmol/mL
- Activity (HepG2 [21]): Non-Toxic
- IC50 [2]: 1.9 µM
- IC50 (Leishmania donovani [22]): 0.47 µM
- Activity (Salmonella typhimurium [23]; 250 µM): Non-Toxic
- Activity (Salmonella typhimurium [23]; 2500 µM): Toxic

SMILES: Cc1cc([N+](=O)[O-])c2[nH]c(=O)ccc2c1
- CC50 (HepG2 [1]): > 100 µM
- IC50 (Leishmania infantum): 23 µM
- Activity [16]: -0.56 V
- IC50 [2]: 2.1 µM

SMILES: CC(=O)Nc1ccc2cccnc2c1[N+](=O)[O-]
- CC50 (HepG2 [1]): > 100 µM
- IC50 (Leishmania infantum): > 100 µM
- Activity [16]: -0.86 V
- IC50 [2]: 10.8 µM

SMILES: Cc1ccc([N+](=O)[O-])c2[nH]c(=O)ccc12
- CC50 (HepG2 [1]): > 100 µM
- IC50 (Leishmania infantum): 25.2 µM
- Activity [16]: -0.58 V
- IC50 [2]: 29.1 µM

SMILES: C[C@@H]1[C@H](O)[C@@H](C)/C=C/C=C/C=C/C=C/C=C/C=C/C=C/[C@H](O[C@@H]2O[C@H](C)[C@@H](O)[C@H](N)[C@@H]2O)C[C@@H]2O[C@](O)(C[C@@H](O)C[C@@H](O)[C@H](O)CC[C@@H](O)C[C@@H](O)CC(=O)O[C@H]1C)C[C@H](O)[C@H]2C(=O)O [AMPHOTERICIN B]
- IC50 (Leishmania donovani [3]): 0.4 µM
- IC50 (Leishmania infantum): 0.06 µM
- CC50 (THP-1): 3.6 µM

SMILES: O=[N+]([O-])c1ccccc1 [NITROBENZENE]
- CC50 (HepG2 [1]): > 100 µM
- IC50 (Leishmania infantum): > 100 µM
- Activity [16]: -0.85 V
- IC50 [2]: > 50 µM

SMILES: Cc1ccc(C(=O)Nc2ccc(S(=O)(=O)O)c3cc(S(=O)(=O)O)cc(S(=O)(=O)O)c23)cc1NC(=O)c1cccc(NC(=O)Nc2cccc(C(=O)Nc3cc(C(=O)Nc4ccc(S(=O)(=O)O)c5cc(S(=O)(=O)O)cc(S(=O)(=O)O)c45)ccc3C)c2)c1 [SURAMIN]
- CC50 (HepG2 [1]): > 100 µM

Source: ChEMBL document CHEMBL4152289, “Novel 8-nitroquinolin-2(1H)-ones as NTR-bioactivated antikinetoplastid molecules: Synthesis, electrochemical and SAR study” (Eur J Med Chem, 2018)
